The test system of one data set is SGLT2. Conditions: in vitro, cited from earlier work.
For data set [1], the system named is patients with type 2 diabetes mellitus. Put plainly: Fasting plasma glucose. To be noted: day 10, 1 day after the last dose. Type of data set: in vivo, human. The method in brief: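 Fasting plasma glucose was measured after a 10 h overnight fast. Dosing was oral, once daily with 240 mL water: a single dose on day 1, none on day 2, then daily on days 3–9. Patients were randomized 3:1 to test compound or placebo within each dose group (2.5, 10, 25, 100 mg; n = 12 per group). Descriptive statistics used the treated set (n = 48).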

The test system is the same in data set [2]. Put plainly: Derived creatinine clearance. Type of data set: in vivo, human. An outline of the steps: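 Derived creatinine clearance was calculated from urinary creatinine concentration and volume in timed urine fractions, together with plasma creatinine. It is expressed as […] and given as change from baseline. Dosing was oral, once daily with 240 mL water: a single dose on day 1, then daily on days 3–9.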

Turning to `OC[C@H]1O[C@@H](c2ccc(Cl)c(Cc3ccc(O[C@H]4CCOC4)cc3)c2)[C@H](O)[C@@H](O)[C@@H]1O` [Empagliflozin], in the data set on SGLT2, the pIC50 (SE), inhibition of SGLT2 is 8.5. Also, the IC50 – broadly, the concentration needed to halve the response being measured – in the data set with SGLT2 (read-out: IC50, inhibition of SGLT2) was 3.1 nM. In data set [1], the “FPG lower than on day 1” value is “at least 14%”. In addition, the “Change from baseline in derived creatinine clearance, mean (SD)” value is on record as −57.0 (59.4) mL/min 1.73 m^2 in data set [2] (2.5 mg qd, 16 h); 360 (620) mL/min 1.73 m^2 in data set [2] (2.5 mg qd, 166 h, n = 7); −20.3 (59.2) mL/min 1.73 m^2 in data set [2] (2.5 mg qd, 184 h); −28.7 (34.2) mL/min 1.73 m^2 in data set [2] (10 mg qd, 16 h); 12.8 (54.7) mL/min 1.73 m^2 in data set [2] (10 mg qd, 166 h); −38.4 (36.4) mL/min 1.73 m^2 in data set [2] (10 mg qd, 184 h). Besides, the “Change from baseline in derived creatinine clearance, mean (SD)” value is recorded as −89.2 (43.2) mL/min 1.73 m^2 in data set [2] (25 mg qd, 16 h); −40.3 (61.7) mL/min 1.73 m^2 in data set [2] (25 mg qd, 166 h); −52.4 (45.5) mL/min 1.73 m^2 in data set [2] (25 mg qd, 184 h); −21.0 (59.3) mL/min 1.73 m^2 in data set [2] (100 mg qd, 16 h); −10.6 (58.0) mL/min 1.73 m^2 in data set [2] (100 mg qd, 166 h); −14.4 (55.3) mL/min 1.73 m^2 in data set [2] (100 mg qd, 184 h).

Source of the values: paper PMC3889329 (Diabetes Therapy, 2013).
